Rows were chosen to be rich in hits. Some 1.5% of all compounds tested hit in one or more screens of this group.
CASP6 VEID inh: human caspase-6 inhibitors, primary screen, biochemical, VEID-R110 fluorescence, single point, set 2; P55212; purified caspase-6, Z-VEID-R110 cleavage fluorescence; inhibition, % at 12.5 µM; actives 0.53% (n = 350,000); AID 686996, 2013;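 active means mean inhibition across replicates at least about 35%, with every replicate also reaching that limit, limit read from the data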;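 further: 0% = median of neutral control wells and 100% = no fluorescence left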
DNMT1 block: human DNMT1 methyltransferase inhibitors, primary screen, biochemical, molecular beacon, fluorescence, HinP1I cleavage, uHTS; inhibition (reported as % activation of signal), % at 10 µM; DNA (cytosine-5)-methyltransferase 1 (Homo sapiens), P26358; actives 0.83% (n = 360,000)
Target sequence (P26358 504-1616 limits assumed): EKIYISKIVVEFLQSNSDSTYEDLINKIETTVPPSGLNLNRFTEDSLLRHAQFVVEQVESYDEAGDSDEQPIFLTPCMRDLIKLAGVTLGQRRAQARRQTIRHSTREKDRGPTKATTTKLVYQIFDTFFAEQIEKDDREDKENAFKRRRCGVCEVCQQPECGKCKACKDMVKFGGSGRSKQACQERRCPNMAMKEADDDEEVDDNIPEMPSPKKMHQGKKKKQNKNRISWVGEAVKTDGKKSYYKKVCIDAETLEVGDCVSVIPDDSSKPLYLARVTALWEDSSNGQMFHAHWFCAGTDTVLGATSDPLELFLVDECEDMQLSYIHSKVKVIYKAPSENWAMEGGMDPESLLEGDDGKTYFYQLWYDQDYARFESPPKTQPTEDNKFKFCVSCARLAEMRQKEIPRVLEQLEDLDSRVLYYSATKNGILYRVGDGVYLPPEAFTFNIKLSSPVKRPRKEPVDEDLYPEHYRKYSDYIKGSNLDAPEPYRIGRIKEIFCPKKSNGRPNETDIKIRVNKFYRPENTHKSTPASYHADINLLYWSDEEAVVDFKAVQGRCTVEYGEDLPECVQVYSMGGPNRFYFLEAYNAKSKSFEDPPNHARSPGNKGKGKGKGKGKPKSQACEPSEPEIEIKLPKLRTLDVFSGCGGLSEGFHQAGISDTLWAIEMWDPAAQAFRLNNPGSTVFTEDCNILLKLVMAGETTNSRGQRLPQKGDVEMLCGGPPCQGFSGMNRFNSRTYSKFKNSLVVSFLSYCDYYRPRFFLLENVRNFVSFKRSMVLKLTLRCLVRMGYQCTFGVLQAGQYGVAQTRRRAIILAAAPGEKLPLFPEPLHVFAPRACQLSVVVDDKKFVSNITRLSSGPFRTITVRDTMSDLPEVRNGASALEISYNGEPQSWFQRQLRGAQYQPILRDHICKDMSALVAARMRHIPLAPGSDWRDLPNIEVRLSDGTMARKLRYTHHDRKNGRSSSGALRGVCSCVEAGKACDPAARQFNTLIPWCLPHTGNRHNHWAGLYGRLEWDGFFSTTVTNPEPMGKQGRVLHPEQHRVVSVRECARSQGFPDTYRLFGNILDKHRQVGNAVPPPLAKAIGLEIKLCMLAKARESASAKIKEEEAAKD
NS3 helicase inh: inhibitors of HCV NS3 helicase, primary screen, biochemical, Cy5 molecular beacon fluorescence | Hepatitis C virus NS3 helicase | NS3 helicase DNA unwinding | inhibition, % at 10.9 µM | actives 0.56% (n = 290,000) | AID 1800, 2009;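 active means inhibition above the mean of all tested compounds plus 3 SD, set per campaign, cut at about 35% in these data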;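 further: 0% = DMSO wells and 100% = thioflavine S control wells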
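Assay system – hepatitis C virus NS3 helicase domain fragment enzyme · Buffer or medium – MOPS pH 6.5, MgCl2, DTT, Tween20, BSA · Reagent – Cy5/quencher beacon DNA duplex and ATP to start · Compound – single 10.9 µM dose · Timing – 1 h at 25 °C · Technique – Cy5 beacon fluorescence read at start and 1 h · Measure – % inhibition of unwinding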
NSD2 HMT inh: NSD2 histone methyltransferase inhibitors, primary screen, biochemical, AlphaScreen, single concentration, set 2 | Histone-lysine N-methyltransferase NSD2 (Homo sapiens), O96028 | NSD2 peptide methylation, 120 min | inhibition, % at 12.5 µM | actives 0.54% (n = 310,000)
NS3 hel confirm: HCV NS3 helicase inhibitors, retest, confirmation, biochemical, Cy5 molecular beacon fluorescence, triplicate; inhibition, % at 10.9 µM; shares compounds with NS3 helicase inh; actives 31% (n = 1,600); NS3 helicase DNA unwinding;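 active means inhibition above the mean of all tested compounds plus 3 SD, cutoff set per campaign, cut at about 36% in these data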
DNA FID counter: compounds displacing fluorescent DNA intercalator, artefact control for HCV NS3 helicase inhibitor project, biochemical, FID fluorescence, triplicate; shares compounds with NS3 helicase inh; DNA fluorescent intercalator displacement; inhibition, % at 7.9 µM; actives 4% (n = 1,600); AID 1945, 2009; in the data active means inhibition above about 37%;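 further: 0% = vehicle and 100% = reference compound; higher means more displacement of ethidium bromide from the DNA hairpin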
DNA FID DR: compounds displacing fluorescent intercalator from DNA, dose response, counter-screen for HCV NS3 helicase inhibitor project, biochemical, fluorescence | fluorescent intercalator displacement from DNA | 120 tested, under 10 active | shares compounds with NS3 helicase inh | IC50, µM; call rule not given here
* = called active by the depositor; x = not tested or not shown. Unless noted, no stated cut-off is given here; in the data, active means inhibition above about 50%; inactive means the rest.

SMILES | CASP6 VEID inh | DNMT1 block | NS3 helicase inh | NSD2 HMT inh | NS3 hel confirm | DNA FID counter | others
O=C1c2ccc([N+](=O)[O-])cc2NC(c2ccco2)N1/N=C/c1ccco1 (stereo not drawn) | 2 | 1 | 42* | 4 | -5 | 21
O=C(c1cc2cc(Br)ccc2oc1=O)N1CCN(c2ccccn2)CC1 | x | 2 | 0 | 2 | x | x
Cc1ccc(CNC(=O)C2CCN(S(=O)(=O)c3c(C)noc3/C=C/c3ccco3)CC2)cc1 | 2 | -11 | 63* | x | -13 | -3
O=C(NN=Cc1c(O)ccc2ccccc12)c1ccc2c(c1)OCO2 | -5 | 17 | x | -2 | x | x
CC(=O)Nc1cccc(NC(=O)c2cc([N+](=O)[O-])ccc2N2CCCCC2)c1 | 36* | -5 | x | 1 | x | x
O=C(CSc1nnc(Nc2ccccc2F)s1)NC1CCS(=O)(=O)C1 (stereo not drawn) | -2 | 5 | x | 0 | x | x
N#C/C(=C(\O)c1cc(Cl)sc1Cl)c1nc2ccccc2[nH]1 | 1 | -9 | 43* | 0 | -6 | -3
CCCCc1cc(=O)oc2cc(OCC(=O)N[C@@H](Cc3ccccc3)C(=O)O)ccc12 | 3 | -3 | 50* | x | 24 | -26
CC(C)C[C@H](NC(=O)[C@H](Cc1ccccc1)n1c(=O)[nH]c2ccccc2c1=O)C(=O)N1CCC[C@@H]1C(=O)O | -5 | -3 | 39* | x | -21 | -23
CC(CCc1ccco1)NC(=O)CCc1nnc2ccc(NCc3ccc(Cl)cc3)nn12 (stereo not drawn) | -2 | 9 | -3 | -2 | x | x
CCCC#Cc1ccc2c(c1)O[C@H](CN(C)Cc1cccnc1)[C@@H](C)CN([C@@H](C)CO)S2(=O)=O | -1 | x | x | x | x | x
Clc1ccccc1Cn1c(/C=C/c2ccco2)nc2ccccc21 | x | 27 | 52* | 0 | 11 | -23
CC(=O)Nc1ccc(C=NNc2ccc([N+](=O)[O-])cc2S(=O)(=O)Nc2ccccc2C(=O)O)cc1 | 20 | -27 | x | -1 | x | x
C[C@H]1CN([C@@H](C)CO)C(=O)c2cc(NC(=O)CCC(F)(F)F)ccc2O[C@@H]1CN(C)C(=O)NC1CCCCC1 | 1 | x | x | x | x | x
O=C1/C(=C/C=C/c2ccccc2)Oc2c1ccc(O)c2CN1CCN(CCO)CC1 | -10 | -2 | -62 | x | x | x
Nc1cccnc1Oc1ccc(F)cc1F | 46* | 1 | -1 | -4 | x | x
COc1ccc(/C(C)=N/NC(=S)NCCc2ccccc2)c(O)c1 | 3 | -2 | 42* | 2 | 9 | -5
O=C1CN(S(=O)(=O)Cc2ccccc2)C[C@@H]2[C@H](c3ccc(C#Cc4ccccc4)cc3)[C@H](CO)N12 | 2 | x | x | x | x | x
CCCCn1nnc(NC(=O)Cc2ccc(Cl)cc2)n1 | x | 1 | -7 | -5 | x | x
CO[C@@H]1CN(C)C(=O)c2cc(NC(=O)NC3CCCCC3)ccc2OC[C@H](C)N(C(C)=O)C[C@@H]1C | -3 | x | x | x | x | x
FC(F)(F)c1ccc(Cl)c(-n2c(-c3ccco3)n[nH]c2=S)c1 | 1 | 1 | 5 | 4 | x | x
CC(=O)C1=C(C)NC(SCc2cccc3ccccc23)=C(C#N)C1c1ccco1 (stereo not drawn) | -1 | -16 | 38* | 2 | -4 | -3
O=C(CCCN1C(=O)/C(=C/c2cccs2)SC1=S)Nc1cccc(C(=O)O)c1 | -1 | 2 | 18 | -3 | x | x
COC(=O)c1ccc(C(=O)OC)c(NC(=O)CN(c2ccc3c(c2)OCO3)S(C)(=O)=O)c1 | 42* | -1 | 11 | 1 | x | x
COc1cc(/C=N/Nc2ccc(Cl)c(C(=O)O)c2)ccc1OCC(=O)N1C(C)CCCC1C (stereo not drawn) | x | -29 | 45* | x | 70* | -9
Clc1ccc(-c2nnc(SCc3ccon3)o2)c(Cl)c1 | x | -2 | 3 | 7 | x | x
